Laboratory results: PMC6761749 (ACS Omega, 2019)

Assays:
human PBMCs = experiment: TNFα induction from human PBMCs; format: cell-based; conditions: hPBMCs, in the dose range evaluated
Outline: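 Donor PBMCs from healthy human whole blood were isolated on a Ficoll-Hypaque 1.077 gradient and plated at 0.5 × 10^6 cells/well in RPMI-1640 with pen/strep/glutamine and 10% heat-inactivated FBS. Test compounds (stocks 3–5 mg/mL in 2% glycerol–10% DMSO/water) were added at increasing concentrations for 24 h. Supernatant TNFα and IFNα were measured by ELISA. MEC is the lowest tested dose inducing cytokine. Values come from one of three donors.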

human TLR7 = biological target: T1, human TLR7 (Homo sapiens, UniProt Q9NYK1); experiment: HEK293-hTLR7 NFκB SEAP reporter assay; format: cell-based; conditions: comparator 1b
T1 sequence (Q9NYK1 27-1049): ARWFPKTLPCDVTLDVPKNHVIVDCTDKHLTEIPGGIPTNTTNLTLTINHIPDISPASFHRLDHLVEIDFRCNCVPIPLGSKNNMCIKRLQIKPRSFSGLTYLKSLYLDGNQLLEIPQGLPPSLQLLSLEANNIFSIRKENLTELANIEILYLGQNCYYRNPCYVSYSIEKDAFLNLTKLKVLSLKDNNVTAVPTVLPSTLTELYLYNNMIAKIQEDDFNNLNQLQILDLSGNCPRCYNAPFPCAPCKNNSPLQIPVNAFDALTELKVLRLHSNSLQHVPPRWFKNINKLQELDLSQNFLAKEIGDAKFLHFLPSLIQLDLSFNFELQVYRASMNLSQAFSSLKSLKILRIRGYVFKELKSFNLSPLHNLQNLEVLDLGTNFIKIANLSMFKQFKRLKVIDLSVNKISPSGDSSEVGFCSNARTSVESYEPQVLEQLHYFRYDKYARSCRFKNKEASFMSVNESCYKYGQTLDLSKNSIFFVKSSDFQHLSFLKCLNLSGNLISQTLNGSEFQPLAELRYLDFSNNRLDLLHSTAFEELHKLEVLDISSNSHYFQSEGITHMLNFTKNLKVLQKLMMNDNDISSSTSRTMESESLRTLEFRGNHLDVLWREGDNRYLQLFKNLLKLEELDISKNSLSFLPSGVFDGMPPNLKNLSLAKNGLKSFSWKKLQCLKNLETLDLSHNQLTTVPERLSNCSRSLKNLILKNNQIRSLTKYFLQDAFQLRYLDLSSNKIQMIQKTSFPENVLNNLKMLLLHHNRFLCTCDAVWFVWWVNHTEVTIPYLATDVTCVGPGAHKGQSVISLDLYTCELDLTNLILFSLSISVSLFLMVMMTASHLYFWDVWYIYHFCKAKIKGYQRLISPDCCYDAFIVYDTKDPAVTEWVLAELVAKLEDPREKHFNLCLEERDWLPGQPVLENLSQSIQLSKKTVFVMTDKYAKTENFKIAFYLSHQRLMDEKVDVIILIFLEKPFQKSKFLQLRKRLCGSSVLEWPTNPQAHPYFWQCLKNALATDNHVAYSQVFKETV

CCCCOc1nc(N)c2[nH]c(=O)n(C3CNC3)c2n1.Cl [Compound 3a, 6-Amino-2-butoxy-9-(3-azetidinyl)-7,9-dihydro-8H-purin-8-one Hydrochloride] was tested, and the TNFα induction (human PBMCs) was “did not induce measurable TNFα”.
In the case of CCCCOc1nc(N)c2[nH]c(=O)n(CCN3CCNCC3)c2n1.Cl [Compound 7a, 6-Amino-2-butoxy-9-(4-piperazinyl)ethyl-7,9-dihydro-8H-purin-8-one Hydrochloride], the “fold less active (hTLR7) than 1b” value (human TLR7) was 12 fold.
